Results: ChEMBL document CHEMBL5223167, “Synthesis of Novel Kidney-Type Glutaminase Allosteric Inhibitors Targeting the Critical Lys-320 Residue” (ACS Med Chem Lett, 2023)
The source made the active and inactive calls. No cut-off for these calls is given here.

What was measured:
[1] = target: Glutamate dehydrogenase 1, mitochondrial (Bos taurus) (UniProt P00366); assay: Inhibition of bovine GDH using glutamate as substrate preincubated for 0.5 hrs followed by substrate addition and further incubated for 1 hr in presence of NADP+ by EZMTT reagent based assay
Chain of Glutamate dehydrogenase 1, mitochondrial (Bos taurus) (P00366 whole entry): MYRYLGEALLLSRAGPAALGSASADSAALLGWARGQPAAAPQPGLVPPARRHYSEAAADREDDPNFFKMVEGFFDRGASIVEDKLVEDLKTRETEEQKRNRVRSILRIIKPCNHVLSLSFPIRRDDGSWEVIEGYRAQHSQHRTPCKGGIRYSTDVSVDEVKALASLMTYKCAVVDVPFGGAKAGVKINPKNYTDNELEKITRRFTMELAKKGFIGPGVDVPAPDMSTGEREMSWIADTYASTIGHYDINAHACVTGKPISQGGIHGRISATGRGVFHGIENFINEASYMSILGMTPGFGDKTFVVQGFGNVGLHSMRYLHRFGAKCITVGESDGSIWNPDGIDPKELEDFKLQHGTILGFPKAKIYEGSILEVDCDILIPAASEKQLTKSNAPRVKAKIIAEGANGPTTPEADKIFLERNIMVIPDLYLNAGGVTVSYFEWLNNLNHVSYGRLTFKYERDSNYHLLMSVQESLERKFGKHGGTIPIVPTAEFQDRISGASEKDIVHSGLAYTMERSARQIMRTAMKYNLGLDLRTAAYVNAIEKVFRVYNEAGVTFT

[2] = Stability of compound; format: physicochemical
HCT-116 [3] = assay: Antiproliferative activity against human HCT-116 cells assessed as growth rate at 1 uM measured after 2 to 24 hrs by EZMTT assay (reference value: 100%); format: functional; conditions: for growth at 1 µM: Homo sapiens, HCT-116, time 2-24 hrs, read-out: Activity
HCT-116 [4] = assay: Antiproliferative activity against human HCT-116 cells assessed as growth rate at 3 uM measured after 2 to 24 hrs by EZMTT assay (reference value: 100%); format: functional; conditions: for growth at 3 µM: Homo sapiens, HCT-116, time 2-24 hrs, read-out: Activity
HCT-116 [5] = assay: Antiproliferative activity against human HCT-116 cells assessed as growth rate at 10 uM measured after 2 to 24 hrs by EZMTT assay (reference value: 100%); format: functional; conditions: for growth at 10 µM: Homo sapiens, HCT-116, time 2-24 hrs, read-out: Activity
[6] = Metabolic stability in mouse liver microsomes assessed as parent compound remaining measured for 2 hrs by HPLC analysis; format: ADME, Microsome; conditions: read-out: Stability
Outline: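 Compound is incubated with mouse liver microsomes for 2 h. The parent level remaining is quantified by HPLC, with coumarin as the reference control.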

[7] = Half life in ICR mouse at […], iv measured for 24 hrs by HPLC analysis; format: ADME, organism-based; conditions: in vivo
[8] = Clearance in ICR mouse at […], iv measured for 24 hrs by HPLC analysis; format: ADME, organism-based; conditions: in vivo
A549 [9] = assay: Inhibition of colony formation in human A549 cells assessed as reduction in number and size of colonies incubated for 14 days by crystal violet staining based assay; format: functional, cell-based; conditions: dose 1-5 µM, time 14.0 day
A549 [10] = assay: Induction of ROS production in human A549 cells at 5 to 10 uM incubated for 12 hrs by dichlorodihydro-fluorescein diacetate probe based fluorescence microscopic analysis; format: functional, cell-based; conditions: dose 5-10 µM
[11] = target: T1, Glutaminase kidney isoform, mitochondrial (Homo sapiens, UniProt O94925); assay: Inhibition of human KGA using glutamine as substrate preincubated for 0.5 hrs followed by substrate addition and measured after 4 hrs by EZMTT reagent based assay
T1 sequence (O94925 whole entry): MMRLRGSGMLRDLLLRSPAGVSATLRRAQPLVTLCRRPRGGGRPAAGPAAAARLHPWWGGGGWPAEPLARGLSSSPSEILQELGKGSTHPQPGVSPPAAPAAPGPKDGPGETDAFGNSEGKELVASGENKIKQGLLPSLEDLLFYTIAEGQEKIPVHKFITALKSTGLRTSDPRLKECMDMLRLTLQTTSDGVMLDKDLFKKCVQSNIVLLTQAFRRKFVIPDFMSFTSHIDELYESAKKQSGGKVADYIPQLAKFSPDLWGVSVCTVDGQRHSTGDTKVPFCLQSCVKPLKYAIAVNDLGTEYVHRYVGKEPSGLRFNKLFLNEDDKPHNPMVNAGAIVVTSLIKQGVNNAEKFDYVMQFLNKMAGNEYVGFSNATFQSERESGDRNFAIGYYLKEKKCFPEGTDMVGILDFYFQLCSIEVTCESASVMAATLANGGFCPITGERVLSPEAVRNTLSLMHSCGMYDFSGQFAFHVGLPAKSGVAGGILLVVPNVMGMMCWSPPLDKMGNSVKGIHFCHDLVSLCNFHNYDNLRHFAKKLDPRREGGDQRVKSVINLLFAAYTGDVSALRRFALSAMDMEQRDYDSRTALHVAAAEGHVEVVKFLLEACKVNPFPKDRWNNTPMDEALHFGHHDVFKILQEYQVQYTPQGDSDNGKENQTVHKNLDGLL

Homo sapiens [12] = species: Homo sapiens; assay: Binding affinity to alanine residue of human KGA K320A mutant assessed as covalent bond formation
[13] = target: T2, Glutaminase kidney isoform, mitochondrial (Homo sapiens) (UniProt O94925); assay: Covalent inhibition of wild type human KGA using glutamine as substrate at 10 uM preincubated for 0.5 hrs followed by substrate addition and measured after 4 hrs by EZMTT reagent based assay; conditions: time 4.5 hrs
T2 sequence (whole entry): T1 sequence (O94925 whole entry)
Outline: (§1)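 Human KGA, either wild-type or the K320A mutant, is pre-incubated with or without compound at 10 μM before the enzyme activity assay.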

Homo sapiens [14] = species: Homo sapiens; assay: Covalent inhibition of human KGA K320A mutant using glutamine as substrate at 10 uM preincubated for 0.5 hrs followed by substrate addition and measured after 4 hrs by EZMTT reagent based assay; conditions: time 4.5 hrs; outline: as §1
[15] = target: T2, Glutaminase kidney isoform, mitochondrial (Homo sapiens); assay: Inhibition of biotinylated N-[6-[4-[5-[[2-(2-pyridyl)acetyl]amino]-1,3,4-thiadiazol-2-yl]butyl]pyridazin-3-yl]-2-[3-(trifluoromethoxy)phenyl]acetamide binding to wild type human KGA at >300 nM by biomolecular interaction assay
Homo sapiens [16] = species: Homo sapiens; assay: Inhibition of biotinylated N-[6-[4-[5-[[2-(2-pyridyl)acetyl]amino]-1,3,4-thiadiazol-2-yl]butyl]pyridazin-3-yl]-2-[3-(trifluoromethoxy)phenyl]acetamide binding to human KGA K320A mutant by biomolecular interaction assay; conditions: dose 0-3 µM
[17] = target: T1, Glutaminase kidney isoform, mitochondrial; assay: Binding affinity to wild type human KGA assessed as covalent bond formation by measuring dissociation constant by biomolecular interaction assay
HCT-116 [18] = assay: Antiproliferative activity against human HCT-116 cells assessed as inhibition of cell growth by measuring fold improvement in IC50 incubated for 5 days by EZMTT assay relative to control; format: functional; conditions: time 5 day
H22 = assay: Antiproliferative activity against mouse H22 cells assessed as inhibition of cell growth by measuring fold improvement in IC50 incubated for 5 days by EZMTT assay relative to control; format: functional; conditions: time 5 day

C=CC(=O)Nc1ccc(CCCCc2nnc(NC(=O)Cc3cc4ccccc4n3C)s2)nn1
inhibition [1]: inactive | Stability [2]: Unstable

C=CC(=O)Nc1ccc(CCCCc2nnc(NC(=O)Cc3ccccn3)[se]2)nn1
inhibition [1]: inactive | Stability [2]: Unstable

C=C(C(=O)Nc1ccc(CCCCc2nnc(NC(=O)Cc3ccccn3)[se]2)nn1)c1cccc(OC(F)(F)F)c1
inhibition [1]: inactive | Stability [2]: Unstable

O=C(Cc1cccc(OC(F)(F)F)c1)Nc1ccc(CCCCc2nnc(NC(=O)Cc3ccccn3)s2)nn1
Activity (HCT-116 [3]; time 2-24 hrs): 19.1% | Activity (HCT-116 [4]; time 2-24 hrs): 17% | Activity (HCT-116 [5]; time 2-24 hrs): 14.1% | inhibition [1]: inactive

O=C(/C=C/c1ccc2c(c1)OCO2)Nc1ccc(CCCCc2nnc(NC(=O)Cc3ccccn3)[se]2)nn1
remaining at 2 h [6]: 74% | half-life [7]: 4.89 h | clearance [8]: 327 mL/min/kg | growth at 1 µM (HCT-116 [3]): 14.3% | growth at 3 µM (HCT-116 [4]): 6% | growth at 10 µM (HCT-116 [5]): 6.3% | inhibition (A549 [9]): Dose-Dependent Effect | Activity (A549 [10]): Active | IC50 [11]: 50 nM | inhibition [1]: inactive | Activity (Homo sapiens [12]): inactive | inhibition [13]: 100% | inhibition (Homo sapiens [14]): inactive | inhibition [15]: Active | inhibition (Homo sapiens [16]): Dose-Dependent Effect | Kd [17]: ≤ 0.001 nM | Stability [2]: Stable

C=CC(=O)Nc1ccc(CCCCc2nnc(NC(=O)Cc3ccccn3)s2)nn1
inhibition [1]: inactive | Stability [2]: Unstable

O=c1ccc2ccccc2o1 [COUMARIN]
remaining at 2 h [6]: 61%

O=C(/C=C/c1ccc2c(c1)OCO2)Nc1ccc(CCCCc2nnc(NC(=O)Cc3ccccn3)s2)nn1
remaining at 2 h [6]: 83% | half-life [7]: 3.37 h | clearance [8]: 582 mL/min/kg | fold change (FC) (HCT-116 [18]): 3 | fold change (FC) (H22): 30 | growth at 1 µM (HCT-116 [3]): 11.9% | growth at 3 µM (HCT-116 [4]): 7.6% | growth at 10 µM (HCT-116 [5]): 6.1% | inhibition (A549 [9]): Dose-Dependent Effect | Activity (A549 [10]): Active | IC50 [11]: 28 nM | inhibition [1]: inactive | Activity (Homo sapiens [12]): inactive | inhibition [13]: 100% | inhibition (Homo sapiens [14]): inactive | inhibition [15]: Active | inhibition (Homo sapiens [16]): Dose-Dependent Effect | Kd [17]: ≤ 0.001 nM | Stability [2]: Stable

O=C(/C=C/c1cc(F)ccc1F)Nc1ccc(CCCCc2nnc(NC(=O)Cc3ccccn3)[se]2)nn1
inhibition [1]: inactive | Stability [2]: Unstable
